Assay results from ChEMBL document CHEMBL1152409, “Constituents of the moss Polytrichum commune” (J Nat Prod, 2009).

Tested on: LoVo
Test: Cytotoxicity against human LoVo cells after 24 hrs by MTT assay
Assay type: functional, cell-based
Details: not given
Procedure, shortened: (§1)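 Cell lines from ATCC were seeded at 3000 cells per well and exposed to a range of compound concentrations 24 h after seeding. Treatment lasted 24 h. MTT was then added and plates were incubated for a further 24 h. Viability was read as absorbance at 570 nm, and IC50 was determined.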

Row | Structure (SMILES) | IC50 [µg/mL]
1 | O=C1C[C@@H](c2ccccc2)Oc2cc(O)cc(/C=C\c3ccccc3)c21 [COMMUNIN A] | > 5
2 | O=C1C[C@@H](c2ccccc2)Oc2cc(O)cc(/C=C/c3ccccc3)c21 [COMMUNIN B] | > 5
3 | O=C1C[C@@H]2c3ccccc3O[C@H]3c4ccc(O)cc4-c4c(O)cc(O)c1c4[C@H]23 [OHIOENSIN H] | > 5

Tested on: MDA-MB-435
Test: Cytotoxicity against human MDA-MB-435 cells after 24 hrs by MTT assay
Assay type: functional, cell-based
Details: MDA-MB-435, 24 h
Procedure, shortened: as §1

Row | Structure (SMILES) | IC50 [µg/mL]
4 | O=C1C[C@@H](c2ccccc2)Oc2cc(O)cc(/C=C\c3ccccc3)c21 [COMMUNIN A] | > 5
5 | O=C1C[C@@H](c2ccccc2)Oc2cc(O)cc(/C=C/c3ccccc3)c21 [COMMUNIN B] | > 5
6 | O=C1C[C@@H]2c3ccccc3O[C@H]3c4ccc(O)cc4-c4c(O)cc(O)c1c4[C@H]23 [OHIOENSIN H] | > 5

Tested on: A549
Test: Cytotoxicity against human A549 cells after 24 hrs by MTT assay
Assay type: functional, cell-based
Details: A549, 24 h
Procedure, shortened: as §1

Row | Structure (SMILES) | IC50 [µg/mL]
7 | O=C1C[C@@H](c2ccccc2)Oc2cc(O)cc(/C=C\c3ccccc3)c21 [COMMUNIN A] | > 5
8 | O=C1C[C@@H](c2ccccc2)Oc2cc(O)cc(/C=C/c3ccccc3)c21 [COMMUNIN B] | > 5
9 | O=C1C[C@@H]2c3ccccc3O[C@H]3c4ccc(O)cc4-c4c(O)cc(O)c1c4[C@H]23 [OHIOENSIN H] | > 5

Tested on: not listed separately
Test: Cytotoxicity against human cells 6T-CEM after 24 hrs by MTT assay
Assay type: functional, cell-based
Details: not given
Procedure, shortened: as §1

Row | Structure (SMILES) | IC50 [µg/mL]
10 | O=C1C[C@@H](c2ccccc2)Oc2cc(O)cc(/C=C\c3ccccc3)c21 [COMMUNIN A] | > 5
11 | O=C1C[C@@H](c2ccccc2)Oc2cc(O)cc(/C=C/c3ccccc3)c21 [COMMUNIN B] | > 5
12 | O=C1C[C@@H]2c3ccccc3O[C@H]3c4ccc(O)cc4-c4c(O)cc(O)c1c4[C@H]23 [OHIOENSIN H] | > 5

Tested on: HepG2
Test: Cytotoxicity against human HepG2 cells after 24 hrs by MTT assay
Assay type: functional, cell-based
Details: HepG2, 24 h
Procedure, shortened: as §1

Row | Structure (SMILES) | IC50 [µg/mL]
13 | O=C1C[C@@H](c2ccccc2)Oc2cc(O)cc(/C=C\c3ccccc3)c21 [COMMUNIN A] | > 5
14 | O=C1C[C@@H](c2ccccc2)Oc2cc(O)cc(/C=C/c3ccccc3)c21 [COMMUNIN B] | > 5
15 | O=C1C[C@@H]2c3ccccc3O[C@H]3c4ccc(O)cc4-c4c(O)cc(O)c1c4[C@H]23 [OHIOENSIN H] | > 5
